Experiments:
Coagulation factor X = Coagulation factor X (Homo sapiens, UniProt P00742); experiment: Inhibition of human factor 10a
Summary of the method: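 Human FXa was preincubated with compound in DMSO; 3 mM chromogenic substrate (stock) was added for 10 min at 37 °C. Inhibition was computed against DMSO control, with IC50 from least-squares regression; duplicate means.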

Plasma [1] = experiment: Anticoagulant potency in human plasma assessed as concentration required to double prothrombin time after 4 mins; type: functional
Summary of the method: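 Human normal plasma was preincubated with compound in DMSO at 37 °C for 4 min. Clotting was started with thromboplastin and PT was timed on an automatic coagulometer. Prolongation was referenced to DMSO vehicle, and PT2 (clotting-time doubling concentration) was obtained from a least-squares regression line. Duplicate measurements, averaged.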

Plasma [2] = experiment: Anticoagulant potency in mouse plasma assessed as concentration required to double prothrombin time after 4 mins; type: functional
Mus musculus = experiment: Ex vivo anticoagulant potency in ICR mouse blood at 30 mg/kg, po after 1 hr expressed as ratio of prothrombin time in drug treated animal to control; type: functional
Summary of the method: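 Male ICR mice (30-35 g), fasted >12 h, received compound orally at 30 mg/kg as a suspension in 0.5% methylcellulose; controls got vehicle alone (n = 3-5). Aortic blood was taken at 1 h under pentobarbital into 3.8% citrate (9:1). Platelet-poor plasma (1000g, 10 min) was preincubated 4 min at 37 °C, then thromboplastin added. Clotting time expressed as ratio versus control.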

CYP3A4 = CYP3A4 (Homo sapiens, UniProt P08684); experiment: Inhibition of human CYP3A4 at 1 uM by spectrofluorimeter; type: ADME
Summary of the method: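 Microsomes from CYP3A4-expressing insect cells were incubated with 40 µM 7-benzyloxyquinoline and 1 µM test compound. Metabolite formed was quantified with a spectrofluorometer.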

Prothrombin = Prothrombin (Homo sapiens, UniProt P00734); experiment: Inhibition of human thrombin
Summary of the method: (§1)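 Chromogenic assays at 37 °C. Final enzyme levels: thrombin 0.080 U/mL, trypsin 0.040 µg/mL, plasmin 0.040 U/mL, kallikrein 0.020 U/mL, t-PA 4000 U/mL. Compound was preincubated with enzyme in buffer for 30 min, then substrate added and p-nitroanilide release monitored continuously for 5 min at 405 nm. Ki taken from Lineweaver–Burk plots across substrate concentrations.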

Plasma kallikrein = Plasma kallikrein (Homo sapiens, UniProt P03952); experiment: Inhibition of human kallikrein; summary of the method: as §1
Trypsin = Trypsin (Homo sapiens, UniProt P07477+P07478+P35030); experiment: Inhibition of human trypsin; type: protein assay; summary of the method: as §1
Plasminogen = Plasminogen (Homo sapiens, UniProt P00747); experiment: Inhibition of human plasmin; summary of the method: as §1
[3] = target: Tissue-type plasminogen activator (Homo sapiens, UniProt P00750); experiment: Inhibition of human tPA; summary of the method: as §1
[4] = Drug concentration in cynomolgus monkey at 1 mg/kg, iv after 5 mins; type: ADME, organism-based, Macaca fascicularis; parameters: dose 1 mg/kg, route intravenous; conditions: in vivo, read-out: Activity
Summary of the method: (§2)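 Male cynomolgus monkeys (n = 3), fasted; dosed iv (1 mg/kg in DMA/PEG400) or po (1 mg/kg, 0.5% methylcellulose suspension). Femoral vein blood drawn up to 24 h; plasma deproteinized with acetonitrile, diluted with 0.01 M ammonium formate pH 3.0, and analysed by LC/MS/MS (ODS column, positive ion turbo ionspray). Values given as mean ± SD of three determinations.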

Cynomolgus monkey [5] = experiment: AUC in cynomolgus monkey at 1 mg/kg, iv; type: ADME, organism-based, Macaca fascicularis, Plasma; parameters: dose 1 mg/kg, route intravenous; conditions: in vivo; summary of the method: as §2
[6] = Mean residence time in cynomolgus monkey at 1 mg/kg, iv; type: ADME, organism-based, Macaca fascicularis; parameters: dose 1 mg/kg, route intravenous; conditions: in vivo; summary of the method: as §2
[7] = Volume of distribution at steady state in cynomolgus monkey at 1 mg/kg, iv; type: ADME, organism-based, Macaca fascicularis; parameters: dose 1 mg/kg, route intravenous; conditions: in vivo, read-out: Vdss; summary of the method: as §2
[8] = Total clearance in cynomolgus monkey at 1 mg/kg, iv; type: ADME, organism-based, Macaca fascicularis; parameters: dose 1 mg/kg, route intravenous; conditions: in vivo; summary of the method: as §2
[9] = Cmax in cynomolgus monkey at 1 mg/kg, po; type: ADME, organism-based, Macaca fascicularis; parameters: dose 1 mg/kg, route oral; conditions: in vivo; summary of the method: as §2
[10] = Tmax in cynomolgus monkey at 1 mg/kg, po; type: ADME, organism-based, Macaca fascicularis; parameters: dose 1 mg/kg, route oral; conditions: in vivo; summary of the method: as §2
[11] = AUC in cynomolgus monkey at 1 mg/kg, po; type: ADME, organism-based, Macaca fascicularis; parameters: dose 1 mg/kg, route oral; conditions: plasma; summary of the method: as §2
[12] = Mean residence time in cynomolgus monkey at 1 mg/kg, po; type: ADME, organism-based, Macaca fascicularis; parameters: dose 1 mg/kg, route oral; conditions: in vivo; summary of the method: as §2
[13] = Oral bioavailability in cynomolgus monkey at 1 mg/kg; type: ADME, organism-based, Macaca fascicularis; conditions: in vivo; summary of the method: as §2
Cynomolgus monkey [14] = experiment: Ex vivo anticoagulant potency in cynomolgus monkey blood assessed as prothrombin time prolongation at 3 mg/kg, po after 0.5 hr; type: functional, Macaca fascicularis
Summary of the method: (§3)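 Male cynomolgus monkeys (3.5-4 kg), fasted >12 h, n = 3, given 3 mg/kg orally. Femoral vein blood was drawn into 3.8% citrate (9:1) at intervals, spun at 1000g for 10 min to platelet-poor plasma, and PT measured with thromboplastin on a coagulometer. Results are % of basal value, mean ± SEM.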

Cynomolgus monkey [15] = experiment: Ex vivo anticoagulant potency in cynomolgus monkey blood assessed as prothrombin time prolongation at 3 mg/kg, po after 1 hr; type: functional, Macaca fascicularis; summary of the method: as §3
Cynomolgus monkey [16] = experiment: Ex vivo anticoagulant potency in cynomolgus monkey blood assessed as prothrombin time prolongation at 3 mg/kg, po after 2 hrs; type: functional, Macaca fascicularis; summary of the method: as §3
Cynomolgus monkey [17] = experiment: Ex vivo anticoagulant potency in cynomolgus monkey blood assessed as prothrombin time prolongation at 3 mg/kg, po after 4 hrs; type: functional, Macaca fascicularis; summary of the method: as §3
Cynomolgus monkey [18] = experiment: Ex vivo anticoagulant potency in cynomolgus monkey blood assessed as prothrombin time prolongation at 3 mg/kg, po after 8 hrs; type: functional, Macaca fascicularis; summary of the method: as §3
Plasma [19] = experiment: Anticoagulant potency in cynomolgus monkey plasma assessed as concentration required to double prothrombin time; type: functional, Macaca fascicularis

Sequence of Coagulation factor X (P00742 41-179 limits assumed): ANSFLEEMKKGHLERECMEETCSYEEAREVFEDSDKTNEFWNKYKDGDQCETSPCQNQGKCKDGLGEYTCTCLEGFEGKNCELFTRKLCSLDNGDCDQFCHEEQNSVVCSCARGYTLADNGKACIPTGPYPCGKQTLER
Sequence of Coagulation factor X (P00742 235-488 limits assumed): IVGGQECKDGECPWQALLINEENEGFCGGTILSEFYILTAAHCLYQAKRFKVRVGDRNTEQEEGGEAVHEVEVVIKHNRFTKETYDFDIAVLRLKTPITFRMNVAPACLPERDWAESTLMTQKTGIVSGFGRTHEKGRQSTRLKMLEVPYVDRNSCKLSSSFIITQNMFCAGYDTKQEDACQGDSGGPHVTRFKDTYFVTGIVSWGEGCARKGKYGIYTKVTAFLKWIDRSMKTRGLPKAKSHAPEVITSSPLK
Sequence of CYP3A4 (P08684 whole entry): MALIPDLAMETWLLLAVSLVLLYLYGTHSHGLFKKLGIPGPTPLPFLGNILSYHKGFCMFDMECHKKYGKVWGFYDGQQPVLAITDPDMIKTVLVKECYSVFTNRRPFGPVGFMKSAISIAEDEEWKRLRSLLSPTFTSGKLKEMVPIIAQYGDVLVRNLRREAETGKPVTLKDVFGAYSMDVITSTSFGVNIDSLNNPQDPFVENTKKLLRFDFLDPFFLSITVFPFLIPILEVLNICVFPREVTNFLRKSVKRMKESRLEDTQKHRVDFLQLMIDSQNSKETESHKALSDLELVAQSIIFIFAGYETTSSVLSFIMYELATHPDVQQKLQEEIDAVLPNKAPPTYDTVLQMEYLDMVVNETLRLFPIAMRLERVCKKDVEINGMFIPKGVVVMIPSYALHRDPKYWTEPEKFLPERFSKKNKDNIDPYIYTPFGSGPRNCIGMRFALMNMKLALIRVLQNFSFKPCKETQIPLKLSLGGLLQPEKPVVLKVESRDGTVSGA
Sequence of Plasma kallikrein (P03952 20-390 limits assumed): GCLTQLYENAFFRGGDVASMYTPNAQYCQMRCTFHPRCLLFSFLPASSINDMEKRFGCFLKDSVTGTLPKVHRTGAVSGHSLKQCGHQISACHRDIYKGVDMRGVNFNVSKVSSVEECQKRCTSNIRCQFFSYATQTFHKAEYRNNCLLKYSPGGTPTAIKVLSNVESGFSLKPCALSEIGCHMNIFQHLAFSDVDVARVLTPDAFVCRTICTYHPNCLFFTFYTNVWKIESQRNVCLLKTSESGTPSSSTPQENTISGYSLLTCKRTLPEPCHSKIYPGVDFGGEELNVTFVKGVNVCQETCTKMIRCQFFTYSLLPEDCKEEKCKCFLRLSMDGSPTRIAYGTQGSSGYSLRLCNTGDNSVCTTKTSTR
Sequence of Plasma kallikrein (P03952 391-638 limits assumed): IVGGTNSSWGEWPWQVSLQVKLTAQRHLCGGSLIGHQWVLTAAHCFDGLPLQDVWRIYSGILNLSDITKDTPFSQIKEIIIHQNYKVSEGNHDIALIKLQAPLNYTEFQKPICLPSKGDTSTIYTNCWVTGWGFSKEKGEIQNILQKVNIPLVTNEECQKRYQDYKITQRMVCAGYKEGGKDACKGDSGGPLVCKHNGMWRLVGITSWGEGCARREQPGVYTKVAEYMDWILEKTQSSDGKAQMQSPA
Sequence of Plasminogen (P00747 97-580 limits assumed): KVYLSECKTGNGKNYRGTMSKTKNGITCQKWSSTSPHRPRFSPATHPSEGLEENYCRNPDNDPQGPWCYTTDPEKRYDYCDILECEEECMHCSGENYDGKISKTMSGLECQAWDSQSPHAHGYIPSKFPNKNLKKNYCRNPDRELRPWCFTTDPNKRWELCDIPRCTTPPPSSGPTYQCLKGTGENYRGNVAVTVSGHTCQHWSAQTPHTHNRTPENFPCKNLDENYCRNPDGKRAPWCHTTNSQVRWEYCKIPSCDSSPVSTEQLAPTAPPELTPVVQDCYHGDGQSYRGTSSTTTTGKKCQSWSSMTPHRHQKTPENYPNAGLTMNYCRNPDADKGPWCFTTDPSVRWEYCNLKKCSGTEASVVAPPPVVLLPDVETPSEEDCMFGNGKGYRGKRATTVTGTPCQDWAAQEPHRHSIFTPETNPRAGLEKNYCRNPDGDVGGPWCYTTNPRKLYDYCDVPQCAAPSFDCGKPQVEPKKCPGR
Sequence of Plasminogen (P00747 581-810 limits assumed): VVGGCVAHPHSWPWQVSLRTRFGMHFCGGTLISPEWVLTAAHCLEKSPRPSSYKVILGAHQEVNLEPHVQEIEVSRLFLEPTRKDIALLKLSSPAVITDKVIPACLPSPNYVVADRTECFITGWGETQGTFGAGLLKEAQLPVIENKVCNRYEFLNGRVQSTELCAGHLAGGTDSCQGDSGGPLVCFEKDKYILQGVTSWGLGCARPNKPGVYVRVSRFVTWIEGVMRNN
Sequence of Tissue-type plasminogen activator (P00750 whole entry): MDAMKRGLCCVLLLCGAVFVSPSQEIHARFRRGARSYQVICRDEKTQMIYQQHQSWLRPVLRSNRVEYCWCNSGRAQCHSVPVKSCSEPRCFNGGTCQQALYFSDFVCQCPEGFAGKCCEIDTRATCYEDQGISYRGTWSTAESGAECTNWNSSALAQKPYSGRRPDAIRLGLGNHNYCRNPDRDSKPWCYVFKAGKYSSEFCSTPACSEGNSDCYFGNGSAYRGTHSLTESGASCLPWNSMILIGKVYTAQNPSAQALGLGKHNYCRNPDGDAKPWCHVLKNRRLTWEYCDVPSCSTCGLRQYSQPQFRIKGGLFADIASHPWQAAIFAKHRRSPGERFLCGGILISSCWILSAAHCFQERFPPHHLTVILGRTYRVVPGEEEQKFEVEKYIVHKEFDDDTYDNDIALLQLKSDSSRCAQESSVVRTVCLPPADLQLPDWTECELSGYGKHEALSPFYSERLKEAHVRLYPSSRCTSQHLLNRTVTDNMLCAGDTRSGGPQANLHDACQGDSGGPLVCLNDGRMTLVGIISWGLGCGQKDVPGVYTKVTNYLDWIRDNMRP

In the case of `O=C(C1CCN(c2ccncc2)CC1)N1CCN(S(=O)(=O)c2ccc3cc(Cl)ccc3c2)CC1`, the IC50 (Coagulation factor X) is reported as 33 nM.
In the case of `NC(=O)CN(CCCS(=O)(=O)c1ccc2cc(Cl)ccc2c1)C(=O)C1CCN(c2ccncc2)CC1`, the IC50 (Coagulation factor X) is reported as 120 nM and the Activity (Plasma [1]) is reported as 2.1 µM.
`Cc1cc(N2CCC(N(C)C(=O)CCS(=O)(=O)c3ccc4c(Cl)cccc4c3)CC2)ccn1` showed an IC50 (Coagulation factor X) of over 5000 nM.
`CN(C(=O)CCS(=O)(=O)c1ccc2cc(Cl)ccc2c1)C1CCN(c2ccnc(CO)c2)CC1` gave an IC50 (Coagulation factor X) of 110 nM, an Activity (Plasma [1]) of 1.5 µM and an Activity (Plasma [2]) of 6.4 µM. It also gave a Ratio (Mus musculus) of 1.1 and an inhibition at 1 µM (CYP3A4) of 21%.
With `Cc1cc(N2CCC(N(C)C(=O)CCS(=O)(=O)c3cc4ccc(Cl)cc4s3)CC2)ccn1` the IC50 (Coagulation factor X) was over 5000 nM.
With `CCN(CCCS(=O)(=O)c1ccc2cc(Cl)ccc2c1)C(=O)C1CCN(c2ccncc2)CC1` the IC50 (Coagulation factor X) was 120 nM and the Activity (Plasma [1]) was 3.2 µM.
`NCCN(C(=O)CCS(=O)(=O)c1ccc2cc(Cl)ccc2c1)C1CCN(c2ccncc2)CC1` showed an IC50 (Coagulation factor X) of 95 nM, an Activity (Plasma [1]) of 0.63 µM and an Activity (Plasma [2]) of 8.6 µM. The Ratio (Mus musculus) was 1.
With `CN(CCCS(=O)(=O)c1ccc2cc(Cl)ccc2c1)C(=O)C1CCN(c2ccncc2)CC1` the Activity (Plasma [1]) was 1.7 µM, the Activity (Plasma [2]) was 17 µM and the Ratio (Mus musculus) was 1.3.
In the case of `CC(C)N(CCCS(=O)(=O)c1ccc2cc(Cl)ccc2c1)C(=O)C1CCN(c2ccncc2)CC1`, the IC50 (Coagulation factor X) is reported as 250 nM and the Activity (Plasma [1]) is reported as 8.4 µM.
For `Cc1ccc2cc(S(=O)(=O)CCC(=O)N(C)C3CCN(c4ccnc(C)c4)CC3)ccc2c1`, the IC50 (Coagulation factor X) was 720 nM.
`CN(CCS(=O)(=O)c1ccc2cc(Cl)ccc2c1)C(=O)C1CCN(c2ccncc2)CC1` showed an IC50 (Coagulation factor X) of 840 nM.
With `Cc1cc(N2CCC(N(C)C(=O)CCS(=O)(=O)c3cc4cc(Cl)ccc4s3)CC2)ccn1` the IC50 (Coagulation factor X) was over 5000 nM.
`CN(C(=O)CS(=O)(=O)c1ccc2cc(Cl)ccc2c1)C1CCN(c2ccncc2)CC1` gave an IC50 (Coagulation factor X) of 720 nM.
With `CN(C(=O)CCS(=O)(=O)c1ccc2cc(Cl)ccc2c1)C1CCN(c2ccncc2)CC1` the IC50 (Coagulation factor X) was 50 nM, the Activity (Plasma [1]) was 1 µM and the Activity (Plasma [2]) was 8 µM. It also gave a Ratio (Mus musculus) of 1.6 and an inhibition at 1 µM (CYP3A4) of 81%.
In the case of `Cc1cc(N2CCC(N(C)C(=O)CCS(=O)(=O)c3ccc4cc(Cl)ccc4c3)CC2)cc(C)n1`, the Activity (Plasma [1]) is reported as 1.6 µM, the Activity (Plasma [2]) is reported as 4.1 µM and the Ratio (Mus musculus) is reported as 1.3. For the same compound, the inhibition at 1 µM (CYP3A4) was 40%.
For `CN(C(=O)CCCS(=O)(=O)c1ccc2cc(Cl)ccc2c1)C1CCN(c2ccncc2)CC1`, the IC50 (Coagulation factor X) was 140 nM.
Compound `CC(=N)N1CC[C@H](Oc2ccc([C@H](Cc3ccc4ccc(C(=N)N)cc4c3)C(=O)O)cc2)C1` [DX-9065A] has an Activity (Plasma [1]) of 0.69 µM and an Activity (Plasma [2]) of 6.8 µM.
Work on `O=C(O)CN(CCCS(=O)(=O)c1ccc2cc(Cl)ccc2c1)C(=O)C1CCN(c2ccncc2)CC1` yielded an IC50 (Coagulation factor X) of 54 nM, an Activity (Plasma [1]) of 1.8 µM and an Activity (Plasma [2]) of 14 µM. It also gave a Ratio (Mus musculus) of 1.
In the case of `Cc1cc(N2CCC(N(C)C(=O)CCS(=O)(=O)c3ccc4cc(Cl)ccc4c3)CC2)ccn1`, the IC50 (Coagulation factor X) is reported as 61 nM, the Ki (Coagulation factor X) is reported as 15 nM and the Activity (Plasma [1]) is reported as 1.6 µM. It also gave an Activity (Plasma [2]) of 4.8 µM, a Ratio (Mus musculus) of 1.6 and an inhibition at 1 µM (CYP3A4) of 40%. For the same compound, the Ki (Prothrombin) was 7500 nM, the Ki (Plasma kallikrein) was 3000 nM and the Ki (Trypsin) was over 200000 nM. The Ki (Plasminogen) was over 200000 nM, the Ki [3] was 67000 nM and the concentration at 5 min [4] was 565 ng/mL. It also gave an AUC (Cynomolgus monkey [5]) of 1580 ng·h/mL, an MRT [6] of 4.54 h and a Vd [7] of 3.29 L/kg. It also gave a clearance [8] of 12.2 mL/min/kg, a Cmax [9] of 134 ng/mL and a Tmax [10] of 2 h. The AUC [11] was 1030 ng·h/mL, the MRT [12] was 6.6 h and the bioavailability [13] was 66.7%. It also gave an Activity (Cynomolgus monkey [14]) of 142%, an Activity (Cynomolgus monkey [15]) of 133.6% and an Activity (Cynomolgus monkey [16]) of 146.9%. It also gave an Activity (Cynomolgus monkey [17]) of 144.6%, an Activity (Cynomolgus monkey [18]) of 117.7% and an Activity (Plasma [19]) of 1.1 µM.
In the case of `CCOC(=O)CN(CCCS(=O)(=O)c1ccc2cc(Cl)ccc2c1)C(=O)C1CCN(c2ccncc2)CC1`, the IC50 (Coagulation factor X) is reported as 64 nM, the Activity (Plasma [1]) is reported as 1.9 µM and the Activity (Plasma [2]) is reported as 11 µM. For the same compound, the Ratio (Mus musculus) was 1.
`O=C(NCCCS(=O)(=O)c1ccc2cc(Cl)ccc2c1)C1CCN(c2ccncc2)CC1` showed an IC50 (Coagulation factor X) of 470 nM.
With `CN(C(=O)CCS(=O)(=O)c1ccc2cc(Cl)ccc2c1)C1CCN(c2ccnc(N)c2)CC1` the IC50 (Coagulation factor X) was 79 nM, the Activity (Plasma [1]) was 3.6 µM and the inhibition at 1 µM (CYP3A4) was 49%.
Compound `Cc1cc(N2CCC(N(C)C(=O)CCS(=O)(=O)c3ccc4ccc(Cl)cc4c3)CC2)ccn1` has an IC50 (Coagulation factor X) of over 5000 nM.
For `CCOC(=O)CN(C(=O)CCS(=O)(=O)c1ccc2cc(Cl)ccc2c1)C1CCN(c2ccncc2)CC1`, the IC50 (Coagulation factor X) was 60 nM, the Activity (Plasma [1]) was 1.1 µM and the Activity (Plasma [2]) was 10 µM. It also gave a Ratio (Mus musculus) of 1.1.
Work on `O=C(CCS(=O)(=O)c1ccc2cc(Cl)ccc2c1)N1CCN(c2ccncc2)CC1` yielded an IC50 (Coagulation factor X) of 160 nM.
For `CCOC(=O)CCN(C(=O)CCS(=O)(=O)c1ccc2cc(Cl)ccc2c1)C1CCN(c2ccncc2)CC1`, the Activity (Plasma [1]) was 0.85 µM, the Activity (Plasma [2]) was 14 µM and the Ratio (Mus musculus) was 1.
